# This is a sample that favours compounds with a hit; in the whole collection about 3.7% have one here.
# MC4R antag cAMP – human MC4R antagonism in cAMP assay | P32245 | MC4R-expressing cells, MTII-stimulated cAMP, LANCE TR-FRET | inhibition, % at 6.5 µM | hit rate 0.48% among 360,000 | AID 540295;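 active means inhibition above its plate's cutoff, the mean of tested wells on that plate plus 3 SD, cut at about 29% in these data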;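 further: 0% = Melanotan II alone and 100% = Melanotan II plus saturating MCL0020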
# Target sequence (P32245 whole entry, looked up): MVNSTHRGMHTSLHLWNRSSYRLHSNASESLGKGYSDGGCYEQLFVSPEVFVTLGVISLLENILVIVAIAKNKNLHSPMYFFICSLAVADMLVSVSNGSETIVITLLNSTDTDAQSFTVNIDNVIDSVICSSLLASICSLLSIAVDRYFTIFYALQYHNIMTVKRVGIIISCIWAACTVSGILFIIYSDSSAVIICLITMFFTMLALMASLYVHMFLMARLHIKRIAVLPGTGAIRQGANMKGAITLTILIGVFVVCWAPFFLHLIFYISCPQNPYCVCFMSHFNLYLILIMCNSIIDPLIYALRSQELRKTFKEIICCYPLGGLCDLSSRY
#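 System: U2OS cells stably expressing human melanocortin 4 receptor (MC4R). Reagent: Melanotan II challenge after compound preincubation. Doses: 6.5 µM. Times: 30-min compound, 1-h challenge, 1-h detection, room temperature. Measured by: TR-FRET with Eu-cAMP and labeled anti-cAMP, 671 nm. Replicates: singlicate.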
# Myeloid diff MLP – myeloid differentiation induction | ER-HoxA9 myeloid progenitors, lysozyme-GFP differentiation, flow cytometry | calls only at 10 µM | hit rate 1% among 360,000;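 active means normalized GFP-positive differentiation at or above the plate's own cutoff, the solvent-only control mean plus 3 SD; inconclusive means no clear call, values can overlap the other calls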;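 further: cells exposed to compound for four days before flow analysis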
# Granule exo inh – lytic granule exocytosis inhibition; inhibition, % at 10 µM; AID 651702; TALL-104 LAMP-1 surface exposure, flow cytometry; cells stimulated with thapsigargin and PMA; hit rate 0.66% among 360,000;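 active means inhibition above about 55%, limit read from the data; inconclusive means no clear call, values can overlap the other calls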
# MC4R ag barr – agonists of human melanocortin 4 receptor (MC4R) beta-arrestin. AID 540308. hit rate 0.98% among 360,000. U2OS MC4R beta-arrestin complementation, luminescence; percent of melanotan II response, DMSO zero. P32245. activation, % at 8.9 µM;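 active means activation above a per-plate cutoff, the mean activation of sample wells on that plate plus 3 SD, cut at about 8% in these data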
# EBI2 antag – blocks human EBI2 receptor beta-arrestin signaling; inhibition, % at 5 µM; EBI2 beta-arrestin recruitment, luminescence, 7a,25-OHC stimulated; hit rate 0.81% among 360,000; P32249; in the data active means inhibition above about 38%;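 further: enzyme fragment complementation signal reports receptor beta-arrestin coupling in cells; 0% = agonist plus DMSO wells and 100% = wells without agonist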
# MC4R barr conf – human MC4R beta-arrestin agonism confirmation; shares compounds with MC4R ag barr; U2OS MC4R beta-arrestin recruitment, luminescence; scaled DMSO 0%, Melanotan II 100%; activation, % at 8.9 µM; hit rate 31% among 2,400;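 active means mean activation across replicates above the hit cutoff set in the earlier primary screen, cut at about 8% in these data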
# MOR-DOR barr ag – activates mu-delta opioid heterodimer, MC4R agonist counter-screen; shares compounds with MC4R ag barr; U2OS PathHunter beta-arrestin, beta-gal luminescence; percent of deltorphin B response, DMSO zero; activation, % at 9.2 µM; hit rate 5.8% among 2,400;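 active means mean activation across replicates exceeds the hit threshold derived in the earlier primary screen, cut at about 18% in these data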;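 further: 100% = deltorphin B at 0.9 µM final and 0% = DMSO alone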
# * marks the source's active call; other numbers are inactive results; i = inactive; ? = inconclusive; / = not tested or not shown.
SMILES,MC4R antag cAMP,Myeloid diff MLP,Granule exo inh,MC4R ag barr,EBI2 antag,MC4R barr conf,MOR-DOR barr ag
COc1ccc(C)cc1NC(=O)COC(=O)c1ccc2c(c1)OCCO2,1,i,0,10*,-12,-2,17
CCOc1ccc(NC(=O)COC(=O)c2ccc3c(c2)OCO3)cc1,-3,i,-4,0,-13,/,/
CCOC(=O)c1c(C)[nH]c(C)c1S(=O)(=O)N1CCCCC1,-4,i,-9,-1,-7,/,/
Cc1ccc2nc(-c3ccc(NC(=O)CSc4nc(N)cc(=O)[nH]4)cc3)sc2c1,9,i,6,13*,-6,6,2
O=C(COC(=O)c1ccccc1Nc1ccccc1)NCc1ccccc1,-4,i,-1,25*,-3,0,7
CC(=O)c1cccc(-c2cnc3c(NC=O)cc(-c4ccccc4F)cn23)c1,-8,i,28,20*,27,20*,3
Cc1ccc(NC(=O)CN(C)C(=O)c2sc3cc(Cl)ccc3c2Cl)cc1,1,i,1,10*,-9,2,6
O=C(COC(=O)c1ccccc1Nc1ccccc1)NCc1ccccc1Cl,12,i,4,16*,9,10*,4
CC(=O)Nc1cc(-c2cccc(C(=O)N(C)C)c2)cn2c(-c3ccc(F)c(Cl)c3)cnc12,9,i,-2,16*,25,23*,2
Cc1ccccc1OCC(=O)NC(=S)Nc1cccc2cc(O)ccc12,6,i,-11,16*,15,23*,9
COc1ccc(C)cc1NC(=O)COC(=O)c1ccc2c(c1)OCO2,3,i,-1,13*,-2,-4,3
COc1ccc(C(C)=O)cc1COC(=O)c1ccc2c(c1)OCCO2,0,i,-4,9.8*,3,4,2
NC(c1csc(Nc2ccccn2)n1)C1CCCCC1 (centres undefined),-2,i,4,5,-14,/,/
Brc1ccc2nc(C3CCCCC3)c(Cc3ccsc3)n2c1,/,i,3,/,3,/,/
O=C(NC(c1ccc(Cl)cc1)c1ccccn1)C1CCN(CCOc2ccc(Cl)cc2Cl)CC1 (centres undefined),8,i,19,18*,18,24*,15
COc1ccc(OC)c(N2C(=O)CC(NNC(=O)c3ccc4c(c3)OCO4)C2=O)c1 (centres undefined),11,i,-3,-1,1,/,/
COc1ccc(C(C)=O)cc1COC(=O)c1ccc2c(c1)OCO2,-8,i,-1,-1,7,/,/
CC(=O)Nc1cc(-c2cccc(N)c2)cn2c(-c3ccccc3)cnc12,18,i,45,12*,13,2,3
O=C(COC(=O)c1ccccc1Nc1cccc(C(F)(F)F)c1)NCc1ccco1,-7,i,1,13*,9,6,9
O=C1N(Cc2cccnc2)C[C@@H]2C[C@@H](c3ccc4nsnc4c3)N3CCC[C@@]123,5,i,-2,-2,-1,/,/
CCOC(=O)C1=C(N)c2ccccc2CC1C(C)C (centres undefined),2,i,-1,11*,-7,3,8
CC(=O)Nc1cc(-c2cccc(C(=O)N(C)C)c2)cn2c(-c3ccc(C(C)=O)cc3)cnc12,21,i,9,11*,11,6,1
CCOC(=O)c1c(C)n(-c2ccc(C)cc2)c2ccc(OCC(O)CNCC3CCCO3)cc12 (centres undefined),5,?,12,13*,8,17*,10
Cc1ccc(O)c(-c2cc(-c3cccc(F)c3)n[nH]2)c1,-8,i,-2,10*,36,5,7
COc1ccc(NC(=O)COC(=O)c2ccc3c(c2)OCCO3)cc1,10,i,1,0,-1,/,/
SMILES,MC4R antag cAMP,Myeloid diff MLP,Granule exo inh,MC4R ag barr,EBI2 antag,MC4R barr conf,MOR-DOR barr ag
O=C(NC(c1ccc2c(c1)OCO2)c1ccccn1)C1CCN(CCOc2ccc(Cl)cc2Cl)CC1 (centres undefined),5,i,-5,1,16,/,/
Cc1cccnc1C(NC(=O)C1CCN(CCCc2ccccc2)CC1)c1ccc(Cl)cc1 (centres undefined),11,i,6,-2,1,/,/
Cc1cccnc1C(NC(=O)C1CCN(CCOc2ccc(Cl)cc2Cl)CC1)c1ccc(Cl)cc1 (centres undefined),3,i,11,34*,38,17*,8
Cc1ccc2nc(-c3ccc(NC(=O)CN4CCN(c5ccccn5)CC4)cc3)sc2c1,19,i,24,10.0*,18,1,3
O=C(NC(c1ccc(Cl)cc1)c1cccnc1)C1CCN(CCOc2ccc(Cl)cc2Cl)CC1 (centres undefined),4,i,6,18*,16,30*,13
Cc1ccc2nc(NC(=O)CN3CCN(c4ccccn4)CC3)sc2c1,8,i,-2,-1,-4,/,/
CN(C)C(=O)c1cccc(-c2cnc3c(NC=O)cc(-c4cccc(F)c4)cn23)c1,-16,i,0,5,16,/,/
NC(=O)c1ccc(NC(=O)COC(=O)c2ccccc2Nc2ccccc2)cc1,2,i,4,-3,-6,/,/
Cc1nn(-c2nc3ccccc3s2)c(N)c1Sc1ccc(F)cc1,0,i,0,15*,27,1,4
COC(=O)c1sc2nc(C)nc(SCC(=O)Nc3sccc3C(N)=O)c2c1C,0,i,-1,19*,10,8,5
COc1ccc(C)cc1NC(=O)c1ccc2c(c1)OCO2,-4,i,-1,-1,8,/,/
COc1ccc(NC(=O)COC(=O)c2ccc3c(c2)OCCO3)cc1OC,14,i,5,17*,-3,9.0*,3
Cc1ccc2nc(-c3ccc(NC(=O)CSc4nccc(=O)[nH]4)cc3)sc2c1,4,i,8,-3,-10,/,/
COc1ccc(NC(=O)COC(=O)c2ccc3c(c2)OCO3)c(OC)c1,14,i,-1,14*,5,-2,4
O=C(NCCCn1ccnc1)c1ccc(C(F)(F)F)cc1,11,i,0,0,-3,/,/
COc1ccc(CCn2c(C)cc(C(=O)COC(=O)c3ccc(O)cc3O)c2C)cc1,13,i,6,25*,29,9.3*,10
COC(=O)c1c(NC(=O)Nc2ccc(Cl)cc2)sc(C)c1C,0,i,1,10*,3,2,9
OC(COc1ccc(F)cc1Cl)CN1CCC(Cc2ccccc2)CC1 (centres undefined),3,i,32,11*,16,9.3*,11

# Screens from PubChem.
